According to ChEMBL document CHEMBL4392864, “Diketopiperazine-Type Alkaloids from a Deep-Sea-Derived Aspergillus puniceus Fungus and Their Effects on Liver X Receptor α” (J Nat Prod, 2019):
Active and inactive are the calls of the source. No cut-off for these calls is given here.

Legend:
[1] = molecular target: T1, Tyrosine-protein phosphatase non-receptor type 1 (Homo sapiens, UniProt P18031); assay: Inhibition of recombinant human PTP1B expressed in Escherichia coli […] preincubated for 15 mins followed by substrate addition and measured after 60 mins
T1 sequence (P18031 whole entry): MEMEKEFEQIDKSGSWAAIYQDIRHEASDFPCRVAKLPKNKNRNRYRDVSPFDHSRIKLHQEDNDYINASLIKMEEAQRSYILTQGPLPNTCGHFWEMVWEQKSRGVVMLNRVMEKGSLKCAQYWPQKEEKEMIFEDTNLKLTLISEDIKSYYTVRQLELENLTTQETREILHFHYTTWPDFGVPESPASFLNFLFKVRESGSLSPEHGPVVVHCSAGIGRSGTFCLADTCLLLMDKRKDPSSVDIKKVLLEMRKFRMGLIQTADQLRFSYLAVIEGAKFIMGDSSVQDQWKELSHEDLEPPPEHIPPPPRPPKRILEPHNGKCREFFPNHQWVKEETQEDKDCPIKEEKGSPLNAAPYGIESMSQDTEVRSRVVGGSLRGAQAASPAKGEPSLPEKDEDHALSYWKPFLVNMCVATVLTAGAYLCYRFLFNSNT
Summary of the method: (§1)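 Recombinant human phosphatases were expressed in E. coli and purified. Enzyme and compound were preincubated for 15 min at room temperature in pH 6.5 buffer (50 mM HEPES, 100 mM NaCl, 1 mM EDTA, 1 mM DTT). Buffer containing 50 mM pNPP was then added and the mix incubated for 60 min at 37 °C. Product p-nitrophenol was read at 405 nm. Assays were run in triplicate and IC50 derived.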

[2] = test system: Colletotrichum gloeosporioides; assay: Antifungal activity against Colletotrichum gloeosporioides HNM 1003 assessed as growth inhibition at 0.6 mM measured after 48 hrs by microbroth dilution method; assay type: functional; conditions: HNM 1003, 48 h, read-out: GI
Summary of the method: (§2)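 Fungi were grown on PDA plates for 6−8 days at 30 °C, then the mycelia were moved into PD medium and filtered through cotton to give a spore suspension. Each well held PD medium, sample from a 10 mg/mL DMSO stock at about 0.6 mM, and spores (1 × 10^6 CFU). DMSO served as the negative control. OD600 was read at 0 and 48 h at 28 °C and percent growth inhibition calculated.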

[3] = molecular target: T2, Oxysterols receptor LXR-alpha (Homo sapiens, UniProt Q13133); assay: Transactivation of recombinant GAL4-fused human LXRalpha LBD (163 to 447 residues) expressed in human L02 cells measured after 24 hrs by luciferase reporter gene assay; assay type: cell-based
T2 sequence (Q13133 whole entry): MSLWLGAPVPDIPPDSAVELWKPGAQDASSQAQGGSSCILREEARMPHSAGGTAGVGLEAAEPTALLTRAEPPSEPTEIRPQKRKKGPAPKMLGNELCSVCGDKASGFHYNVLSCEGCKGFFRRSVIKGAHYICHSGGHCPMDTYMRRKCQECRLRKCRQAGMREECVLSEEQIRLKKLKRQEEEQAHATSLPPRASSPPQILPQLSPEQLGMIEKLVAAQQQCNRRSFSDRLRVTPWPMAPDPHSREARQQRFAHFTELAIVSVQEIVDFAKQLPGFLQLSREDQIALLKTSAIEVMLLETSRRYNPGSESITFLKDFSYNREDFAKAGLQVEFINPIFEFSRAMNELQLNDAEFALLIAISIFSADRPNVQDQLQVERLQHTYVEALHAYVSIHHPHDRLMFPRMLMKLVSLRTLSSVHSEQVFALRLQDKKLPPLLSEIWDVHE

[4] = molecular target: T3, Tyrosine-protein phosphatase non-receptor type 11 (Homo sapiens, UniProt Q06124); assay: Inhibition of recombinant human SHP2 expressed in Escherichia coli […] preincubated for 15 mins followed by substrate addition and measured after 60 mins; summary of the method: as §1
T3 sequence (Q06124 whole entry): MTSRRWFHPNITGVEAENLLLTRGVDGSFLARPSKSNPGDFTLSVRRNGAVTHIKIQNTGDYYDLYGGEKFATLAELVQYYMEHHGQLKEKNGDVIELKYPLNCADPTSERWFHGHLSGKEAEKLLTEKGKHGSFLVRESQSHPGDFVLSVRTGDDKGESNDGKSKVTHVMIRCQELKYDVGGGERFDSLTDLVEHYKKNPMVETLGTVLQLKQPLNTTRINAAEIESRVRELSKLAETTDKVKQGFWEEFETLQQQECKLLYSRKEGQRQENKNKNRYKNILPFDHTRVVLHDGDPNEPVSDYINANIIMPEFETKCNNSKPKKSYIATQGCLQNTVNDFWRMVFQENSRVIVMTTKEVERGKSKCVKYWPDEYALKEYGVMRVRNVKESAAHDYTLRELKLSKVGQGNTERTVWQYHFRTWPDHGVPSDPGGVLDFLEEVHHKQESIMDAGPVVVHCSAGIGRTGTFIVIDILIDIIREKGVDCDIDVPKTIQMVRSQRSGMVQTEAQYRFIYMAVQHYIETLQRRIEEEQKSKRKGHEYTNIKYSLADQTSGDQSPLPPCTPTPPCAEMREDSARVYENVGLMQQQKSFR

Pyricularia oryzae = assay: Antifungal activity against Pyricularia oryzae HNM 1003 assessed as growth inhibition at 0.6 mM measured after 48 hrs by microbroth dilution method; assay type: functional; conditions: HNM 1003, 48 h, read-out: GI
Fusarium oxysporum = assay: Antifungal activity against Fusarium oxysporum HNM 1003 assessed as growth inhibition at 0.6 mM measured after 48 hrs by microbroth dilution method; assay type: functional; conditions: HNM 1003, 48 h, read-out: GI; summary of the method: as §2
[5] = molecular target: Indoleamine 2,3-dioxygenase 1 (Homo sapiens, UniProt P14902); assay: Inhibition of recombinant human IDO1 expressed in Escherichia coli […] preincubated for 15 mins followed by substrate addition and measured after 60 mins
Chain of Indoleamine 2,3-dioxygenase 1 (P14902 whole entry): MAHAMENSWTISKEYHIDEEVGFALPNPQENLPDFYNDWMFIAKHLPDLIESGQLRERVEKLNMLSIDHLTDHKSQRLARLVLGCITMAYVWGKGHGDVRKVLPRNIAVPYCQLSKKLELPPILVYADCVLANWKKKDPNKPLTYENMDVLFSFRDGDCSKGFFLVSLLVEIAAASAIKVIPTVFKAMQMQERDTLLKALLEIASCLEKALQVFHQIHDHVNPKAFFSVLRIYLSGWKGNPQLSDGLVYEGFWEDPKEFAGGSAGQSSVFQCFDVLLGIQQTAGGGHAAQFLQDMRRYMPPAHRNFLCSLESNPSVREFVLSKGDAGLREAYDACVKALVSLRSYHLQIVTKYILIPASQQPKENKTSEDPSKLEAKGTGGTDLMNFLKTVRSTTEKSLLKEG

[6] = molecular target: T4, Tyrosine-protein phosphatase non-receptor type 2 (Homo sapiens, UniProt P17706); assay: Inhibition of recombinant human TCPTP expressed in Escherichia coli […] preincubated for 15 mins followed by substrate addition and measured after 60 mins; summary of the method: as §1
T4 sequence (P17706 whole entry): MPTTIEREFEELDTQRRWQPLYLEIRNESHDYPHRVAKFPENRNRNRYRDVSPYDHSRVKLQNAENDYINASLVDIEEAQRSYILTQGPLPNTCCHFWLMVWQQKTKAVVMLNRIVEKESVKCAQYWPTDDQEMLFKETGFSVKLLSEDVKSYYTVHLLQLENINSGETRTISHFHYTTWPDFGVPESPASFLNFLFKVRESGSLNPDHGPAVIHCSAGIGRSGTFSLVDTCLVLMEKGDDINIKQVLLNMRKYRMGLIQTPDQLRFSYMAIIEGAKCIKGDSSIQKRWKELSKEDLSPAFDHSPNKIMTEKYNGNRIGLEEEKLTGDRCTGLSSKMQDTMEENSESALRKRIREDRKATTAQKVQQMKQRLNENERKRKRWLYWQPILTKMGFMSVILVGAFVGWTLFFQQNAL

[7] = molecular target: Tyrosine-protein phosphatase non-receptor type 6 (Homo sapiens, UniProt P29350); assay: Inhibition of recombinant human SHP1 expressed in Escherichia coli […] preincubated for 15 mins followed by substrate addition and measured after 60 mins; summary of the method: as §1
Chain of Tyrosine-protein phosphatase non-receptor type 6 (P29350 whole entry): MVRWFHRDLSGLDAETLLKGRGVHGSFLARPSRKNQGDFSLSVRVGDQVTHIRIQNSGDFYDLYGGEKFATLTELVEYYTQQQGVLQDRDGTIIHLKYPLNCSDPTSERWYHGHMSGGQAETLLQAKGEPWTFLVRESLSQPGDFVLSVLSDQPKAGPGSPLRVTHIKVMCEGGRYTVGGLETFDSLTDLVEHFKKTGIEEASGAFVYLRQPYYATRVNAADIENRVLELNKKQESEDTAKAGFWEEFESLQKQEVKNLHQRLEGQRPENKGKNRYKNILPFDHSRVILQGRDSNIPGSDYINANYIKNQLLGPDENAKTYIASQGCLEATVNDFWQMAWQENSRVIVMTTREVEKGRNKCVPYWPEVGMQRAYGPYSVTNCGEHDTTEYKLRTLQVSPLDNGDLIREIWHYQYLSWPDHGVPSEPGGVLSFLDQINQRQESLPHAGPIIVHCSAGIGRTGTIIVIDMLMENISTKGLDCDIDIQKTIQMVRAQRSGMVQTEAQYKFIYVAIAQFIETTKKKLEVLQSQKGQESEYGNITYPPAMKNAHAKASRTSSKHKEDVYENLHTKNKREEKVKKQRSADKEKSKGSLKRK

Curvularia australiensis = assay: Antifungal activity against Curvularia australiensis BY01 assessed as growth inhibition at 0.6 mM measured after 48 hrs by microbroth dilution method; assay type: functional; conditions: BY01, 48 h, read-out: GI; summary of the method: as §2
[8] = molecular target: T5, Tyrosine-protein phosphatase non-receptor type 9 (Homo sapiens, UniProt P43378); assay: Inhibition of recombinant human MEG2 expressed in Escherichia coli […] preincubated for 15 mins followed by substrate addition and measured after 60 mins; summary of the method: as §1
T5 sequence (P43378 whole entry): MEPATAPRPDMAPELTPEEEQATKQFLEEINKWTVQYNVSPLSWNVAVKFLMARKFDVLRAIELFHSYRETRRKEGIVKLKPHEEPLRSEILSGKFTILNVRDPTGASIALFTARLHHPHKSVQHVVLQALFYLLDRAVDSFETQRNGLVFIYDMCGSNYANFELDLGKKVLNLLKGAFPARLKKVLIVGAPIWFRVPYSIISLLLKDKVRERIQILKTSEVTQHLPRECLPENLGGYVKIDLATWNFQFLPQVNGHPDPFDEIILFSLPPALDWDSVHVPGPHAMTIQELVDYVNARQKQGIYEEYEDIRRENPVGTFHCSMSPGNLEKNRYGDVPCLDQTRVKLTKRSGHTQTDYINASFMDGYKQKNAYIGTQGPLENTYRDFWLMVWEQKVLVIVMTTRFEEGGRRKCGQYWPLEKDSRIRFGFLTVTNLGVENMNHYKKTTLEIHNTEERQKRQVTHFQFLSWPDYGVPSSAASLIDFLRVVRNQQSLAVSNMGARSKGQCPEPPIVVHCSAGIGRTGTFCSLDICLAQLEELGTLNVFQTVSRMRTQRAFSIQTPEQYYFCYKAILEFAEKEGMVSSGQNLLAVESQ

[9] = molecular target: L-lactate dehydrogenase A chain (Homo sapiens) (UniProt P00338); assay: Inhibition of recombinant human LDHA expressed in Escherichia coli […] preincubated for 15 mins followed by substrate addition and measured after 60 mins

**Q.** For `C[C@@H]1C(=O)N[C@](O)(Cc2ccccc2)c2nc3c(c(=O)n21)C=CC=CO3`, which IC50 [1] is on record?
**A.** 14 to 87 µM

**Q.** What about the inhibition of growth at 600 µM [2] of the same compound?
**A.** < 50%

**Q.** And the EC50 [3]?
**A.** 47 µM

**Q.** What about the IC50 [4] of the same compound?
**A.** 14 to 87 µM

**Q.** And the inhibition of growth at 600 µM (Pyricularia oryzae)?
**A.** < 50%

**Q.** What about the inhibition of growth at 600 µM (Fusarium oxysporum) of the same compound?
**A.** < 50%

**Q.** And the IC50 [5]?
**A.** 14 to 87 µM

**Q.** And the IC50 [6]?
**A.** 14 to 87 µM

**Q.** And the IC50 [7]?
**A.** 14 to 87 µM

**Q.** And the inhibition of growth at 600 µM (Curvularia australiensis)?
**A.** < 50%

**Q.** And the IC50 [8]?
**A.** 14 to 87 µM

**Q.** What about the inhibition [9] of the same compound?
**A.** inactive
